In brackets after ≈: the same amount, converted by molar mass. Entries after “also recorded” stand apart in the source; their conditions may differ.
Columns and labels:
[1] = tested on: Klebsiella pneumoniae ATCC 700603; assay: MIC, broth microdilution / checkerboard; assay type: cell-based
[2] = molecular target: human recombinant glyoxylase II (Homo sapiens, UniProt Q16775); assay: Binding specificity, glyoxylase II activity; assay type: biochemical; details: for reduction of glyoxylase II activity: concentration not stated in the sentence (Table S2)
[3] = tested on: Klebsiella pneumoniae NDM; assay: MIC, broth microdilution / checkerboard; assay type: cell-based
Summary of the method: (§1)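 Two-fold dilution series in Mueller Hinton broth, per CLSI. Meropenem stock was in water and test compound stock in 50% DMSO, with final DMSO <1.0%. Wells got a 0.5 McFarland-standardised inoculum and were incubated at 35 °C for 18–20 h. MIC was the lowest concentration with no visible growth, run in triplicate.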

E. coli JAP (IMP-1) = assay: Antimicrobial susceptibility testing, broth microdilution; assay type: cell-based; details: Escherichia coli, read-out: MIC alone
Summary of the method: as §1

E. coli ATCC 25922 = assay: as above; assay type: cell-based; details: Escherichia coli, ATCC25922, read-out: MIC alone
Summary of the method: as §1

K. pneumoniae NDM = assay: Time kill kinetic study; assay type: cell-based; details: without BP1
Summary of the method: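 Overnight culture was diluted to about 10^6 cfu/mL and exposed to test compound fixed at 32 mg/L plus meropenem 0.5, 1 or 2 mg/L. Incubation was at 35 °C with 100 rpm shaking, alongside drug-free and meropenem-only controls. At 0, 2, 4, 6, 8 and 24 h, 0.1 mL was plated on MHA and incubated at 35 °C for ≥18 h, then cfu/mL counted. Analysis was by ANOVA.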

E. coli TWA (IMP-8) = assay: Antimicrobial susceptibility testing, broth microdilution; assay type: cell-based; details: Escherichia coli, read-out: MIC alone
Summary of the method: as §1

E. cloacae KAR (VIM-1) = assay: as above; assay type: cell-based; details: Enterobacter cloacae, read-out: MIC alone
Summary of the method: as §1

E. coli AUS 271 (NDM-1) = assay: as above; assay type: cell-based; details: Escherichia coli, read-out: MIC alone
Summary of the method: as §1

[4] = In vivo single-dose pharmacokinetics; parameters: species or system BALB/c mice; details: 10 mg/kg.b.w IP, plasma
Summary of the method: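 Female BALB/c mice, 6–8 weeks, acclimatised two weeks, got meropenem 10 mg/kg.b.w plus test compound 10 mg/kg.b.w together IP. Animals were killed at 0, 5, 15, 30, 45, 60, 90 and 120 min post-dose, with blood taken by cardiac puncture and stored at −80 °C. Drugs were quantified by LC–MS/MS (C18, water/acetonitrile with 0.1% TFA gradient, ESI, MRM mode).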

[5] = tested on: K. pneumoniae USA 449 (NDM); assay: Antimicrobial susceptibility testing, broth microdilution; assay type: cell-based; details: Klebsiella pneumoniae, read-out: MIC alone
Summary of the method: as §1

[6] = tested on: E. cloacae IR 386 (NDM-1); assay: as above; assay type: cell-based; details: Enterobacter cloacae, read-out: MIC alone
Summary of the method: as §1

E. coli FEK (NDM-4) = assay: as above; assay type: cell-based; details: Escherichia coli, read-out: MIC alone
Summary of the method: as §1

In the case of `O=C(O)CN1CCN(CC(=O)O)CCN(CC(=O)O)CC1` [NOTA, 1,4,7-triazacyclononane-1,4,7-triacetic acid], the MIC ([1]; drug alone) is reported as “do not possess any activity; also recorded: resistant from 256 to 0.125”, the “inhibition of glyoxylase II” value ([2]; up to 500 μM) is reported as “did not reduce the activity” and the MIC ([3]; drug alone) is reported as “do not possess any activity”.
For `O=C(O)CN(CCN(CC(=O)O)CC(=O)O)CC(=O)O` [EDTA], the “reduction of glyoxylase II activity” value [2] was 39%.
In the case of `c1ccc(CN(CCN(Cc2ccccn2)Cc2ccccn2)Cc2ccccn2)nc1` [TPEN, N,N,N′,N′-tetrakis(2-pyridinylmethyl)-1,2-ethanediamine], the “reduction of glyoxylase II activity” value [2] is reported as 48%.
`C[C@@H](O)[C@H]1C(=O)N2C(C(=O)O)=C(S[C@@H]3CN[C@H](C(=O)N(C)C)C3)[C@H](C)[C@H]12` [meropenem] showed an MIC ([1]; Klebsiella pneumoniae, ATCC700603) of 0.03 µg/mL, an MIC (E. coli JAP (IMP-1)) of 8 µg/mL (≈ 20.9 µM) and an MIC (E. coli ATCC 25922) of 0.06 µg/mL (≈ 0.156 µM). For the same compound, the “time-kill activity, meropenem-only test group” value (K. pneumoniae NDM) was “ineffectiveness”, the MIC (E. coli TWA (IMP-8)) was 4 µg/mL (≈ 10.4 µM) and the MIC (E. cloacae KAR (VIM-1)) was 16 µg/mL (≈ 41.7 µM). The MIC (E. coli AUS 271 (NDM-1)) was 128 µg/mL (≈ 334 µM), the MIC ([3]; Klebsiella pneumoniae) was 128 µg/mL and the “time of peak concentration (Cmax) post drug administration” value [4] was 15 min. It also gave an MIC [5] of 128 µg/mL (≈ 334 µM), an MIC [6] of 32 µg/mL (≈ 83.4 µM) and an MIC (E. coli FEK (NDM-4)) of 128 µg/mL (≈ 334 µM).

— article PMC10012271 (ACS Infectious Diseases, 2023)
